Assay results: ChEMBL document CHEMBL2216753, “Novel 1,4-benzoxazine and 1,4-benzodioxine inhibitors of angiogenesis” (Eur J Med Chem, 2012)
Active and inactive are the calls of the source. The rule behind the calls is not given here.

Experiments:
HeLa [1] = assay: Antiproliferative activity against human HeLa cells after 4 days by coulter counter method; format: functional, cell-based; details: 96 h
[2] = Antimigratory activity against mouse MAEC cell migration at 3 uM after 5 hrs by wound closure assay; format: functional
Procedure, shortened: (§1)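 Confluent MAEC monolayers wounded with a 1.0-mm wide micropipette tip, then incubated in fresh medium with test compound. Wounds photographed after 5 h and width calculated from digital images. Mean ± SD of 2–4 independent experiments; Student t test, p < 0.05 significant.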

MAEC [3] = assay: (§2) Antimigratory activity against mouse MAEC cell migration at 30 uM after 5 hrs by wound closure assay; format: functional; procedure, shortened: as §1
MCF7 [4] = assay: Cytotoxicity against human MCF7 cells at 30 uM after 3 days by coulter counter method; format: cell-based; details: mcf7, 72 h
Procedure, shortened: (§3)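 Cells seeded at 10,000 cells per cm2; after 16 h, fresh medium with test compound added. Cells trypsinized and counted with a Coulter counter on day 4 (BAEC, HeLa, MCF-7) or day 7 (HMEC-1). Cytotoxicity (cell death) was judged after 3 days in culture. HMEC-1 grown in EGM-2 with supplements and growth factors.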

MCF7 [5] = assay: Antiproliferative activity against human MCF7 cells after 4 days by coulter counter method; format: functional, cell-based; details: MCF7, 96 h
[6] = Cytotoxicity against human HMEC1 cells at 30 uM after 3 days by coulter counter method; format: cell-based; details: hmec-1, 72 h; procedure, shortened: as §3
HeLa [7] = assay: Cytotoxicity against human HeLa cells at 30 uM after 3 days by coulter counter method; format: cell-based; details: 72 h; procedure, shortened: as §3
HMEC-1 [8] = assay: Antiangiogenic activity in human HMEC1 cells assessed as inhibition of tube formation at 30 uM after 4 to 6 hrs by matrigel assay; format: functional, cell-based
Procedure, shortened: (§4)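 HMEC-1 (60,000 cells) seeded on matrigel (10 mg/mL) after 30 min gelling at 37 °C, in DMEM containing test compound; after 4–6 h cells photographed and tubes scored 0 (none) to 3 (maximal, like untreated control). Mean ± SD of 2–4 independent experiments; Student t test, p < 0.05 significant.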

[9] = Antiproliferative activity against human HMEC1 cells after 7 days by coulter counter method; format: functional, cell-based; details: HMEC-1, 168 h
MAEC [10] = assay: Antimigratory activity against mouse MAEC cell migration after 5 hrs by wound closure assay; format: functional, cell-based; procedure, shortened: as §1
[11] = Antiproliferative activity against bovine BAEC cells after 4 days by coulter counter method; format: functional, cell-based; details: Bos taurus, 96 h
Gallus gallus [12] = species: Gallus gallus; assay: Antiangiogenic activity in chicken embryo chorioallantoic membrane model assessed as destruction of vessels with bleeding at 20 nmol/disc after 3 days; format: functional, tissue-based
[13] = Antimigratory activity against mouse MAEC cell migration at 10 uM after 5 hrs by wound closure assay; format: functional; procedure, shortened: as §1
HeLa [14] = assay: Cytotoxicity against human HeLa cells at 100 uM after 3 days by coulter counter method; format: cell-based; details: 72 h; procedure, shortened: as §3
[15] = Cytotoxicity against bovine BAEC cells at 30 uM after 3 days by coulter counter method; format: cell-based, Bos taurus; details: cattle, 72 h; procedure, shortened: as §3
Gallus gallus [16] = species: Gallus gallus; assay: Antiangiogenic activity in chicken embryo chorioallantoic membrane model assessed as degradation of immature existing blood vessels at 40 to 250 nmol/disc after 3 days; format: functional, tissue-based
Gallus gallus [17] = species: Gallus gallus; assay: Antiangiogenic activity in chicken embryo chorioallantoic membrane model at 250 nmol/disc after 3 days; format: functional, tissue-based
MCF7 [18] = assay: Cytotoxicity against human MCF7 cells at 100 uM after 3 days by coulter counter method; format: cell-based; details: mcf7, 72 h; procedure, shortened: as §3
[19] = Cytotoxicity against human HMEC1 cells at 100 uM after 3 days by coulter counter method; format: cell-based; details: hmec-1, 72 h; procedure, shortened: as §3
[20] = Cytotoxicity against bovine BAEC cells at 100 uM after 3 days by coulter counter method; format: cell-based, Bos taurus; details: cattle, 72 h; procedure, shortened: as §3
HMEC-1 [21] = assay: Antiangiogenic activity in human HMEC1 cells assessed as inhibition of tube formation at 10 uM after 4 to 6 hrs by matrigel assay; format: functional, cell-based; procedure, shortened: as §4
Gallus gallus [22] = species: Gallus gallus; assay: Antiangiogenic activity in chicken embryo chorioallantoic membrane model assessed as inhibition of chorioallantoic membrane vascularization at 100 to 250 nmol/disc after 3 days; format: functional, tissue-based
Prothrombin = Prothrombin (Homo sapiens, UniProt P00734); assay: Inhibition of thrombin
[23] = as §2; format: functional; procedure, shortened: as §1
Gallus gallus [24] = species: Gallus gallus; assay: Antiangiogenic activity in chicken embryo chorioallantoic membrane model assessed as inhibition of pre-existing mature vessel at 100 to 250 nmol/disc after 3 days; format: functional, tissue-based
HMEC-1 [25] = assay: Antiangiogenic activity in human HMEC1 cells assessed as inhibition of tube formation after 4 to 6 hrs by matrigel assay; format: functional, cell-based; procedure, shortened: as §4

Row | SMILES | IC50 (HeLa [1]) [µM] | IC50 (MCF7 [5]) [µM] | IC50 [9] [µM] | inhibition (MAEC [10]) | IC50 [11] [µM] | inhibition at 10 µM [13] [%] | Activity (HeLa [14]) | inhibition (Gallus gallus [17]) | Activity (MCF7 [18]) | Activity [19] | Activity [20] | other results
1 | CCOC(=O)CN(Cc1cc(F)cc(F)c1)c1ccc2c(c1)N(C)CC(C)(COc1ccc(C(=N)N)cc1)O2 (configuration not stated) | 4.5 | 4.5 | 6.7 | Dose-dependent effect | 4 | 50 | Toxic | Active | Toxic | Toxic | Toxic | inhibition at 3 µM [2]: > 40%; inhibition (MAEC [3]): Active; Activity (MCF7 [4]): Toxic; Activity [6]: Toxic; Activity (HeLa [7]): Toxic; inhibition (HMEC-1 [8]): Active; Activity (Gallus gallus [12]): Active; Activity [15]: Toxic; Activity (Gallus gallus [16]): Active; inhibition (HMEC-1 [21]): inactive
2 | CCOC(=O)C(=O)N(Cc1ccccc1)c1ccc2c(c1)OC(COc1ccc(C(=N)N)cc1)CO2 (configuration not stated) | 8 | 8.7 | 22 | Dose-dependent effect | 8.5 | > 40 | Non-toxic | Active | Non-toxic | Non-toxic | Non-toxic | inhibition (Gallus gallus [22]): Active; Ki (Prothrombin): 0.178 µM; inhibition at 30 µM [23]: > 80%; Activity (Gallus gallus [24]): inactive; inhibition (HMEC-1 [25]): Dose-dependent effect
